According to ChEMBL document CHEMBL2040780, “Antiarrhythmic properties of phenylpiperazine derivatives of phenytoin with α₁-adrenoceptor affinities” (Bioorg Med Chem, 2012):
Calls of active or inactive are those of the source. No cut-off for these calls is given here.

Assays:
Rattus norvegicus [1] = experiment: Hypotensive activity in normotensive Wistar rat assessed as decrease in systolic blood pressure at 2.5 to 10 mg/kg, iv after 1 min measured up to 60 mins; type: organism-based, Artery; design: dose 2.5-10 mg/kg, route intravenous; conditions: in vivo
Method in brief: (§1)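 Right carotid artery cannulated with heparin-saline-filled tubing for blood pressure recording. After 5 min stabilisation, compound injected iv into the caudal vein (2.5–10 mg/kg, 1 ml/kg). Systolic and diastolic pressure followed for 60 min. n=6 per group, mean ± SEM, one-way ANOVA.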

Rattus norvegicus [2] = experiment: Antiarrhythmic activity in barium chloride-induced Wistar rat arrhythmia model assessed as protection against mortality at 2.5 to 10 mg/kg, iv administered 15 mins prior to barium chloride-challenge; type: functional, organism-based; conditions: Heart
Method in brief: (§2)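 Szekeres model in male Wistar rats. Activity is gradual disappearance of arrhythmia with restored sinus rhythm; protection against disturbances and death scored. Groups of 6 animals.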

Rattus norvegicus [3] = experiment: Cardiotoxicity in Wistar rat assessed as effect on Q-T interval at 5 mg/kg, iv after 1 min; type: toxicity, organism-based; design: dose 5 mg/kg, route intravenous; conditions: in vivo
Method in brief: (§3)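 Male Wistar rats (180–250 g), anaesthetised with thiopental 60 mg/kg ip. Compound given iv in water at 10 mg/kg, or at a lower starting dose of 5 or 2.5 mg/kg. Standard lead II ECG recorded at 50 mm/s just before dosing and at 1, 5 and 15 min after. Heart rate and P–Q, Q–T and QRS intervals were read. n=6 per group, mean ± SEM, one-way ANOVA.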

Rattus norvegicus [4] = experiment: Cardiotoxicity in Wistar rat assessed as effect on P-Q interval at 5 mg/kg, iv after 1 min; type: toxicity, organism-based; design: dose 5 mg/kg, route intravenous; conditions: in vivo; method in brief: as §3
Rattus norvegicus [5] = experiment: Cardiotoxicity in Wistar rat assessed as effect on P-Q interval at 5 mg/kg, iv after 15 mins; type: toxicity, organism-based; design: dose 5 mg/kg, route intravenous; conditions: in vivo, 0.25 h; method in brief: as §3
Rattus norvegicus [6] = experiment: Cardiotoxicity in Wistar rat assessed as effect on Q-T interval at 5 mg/kg, iv after 5 mins; type: toxicity, organism-based; design: dose 5 mg/kg, route intravenous; conditions: in vivo; method in brief: as §3
Rattus norvegicus [7] = experiment: Antiarrhythmic activity in iv dosed Wistar rat assessed as protection against barium chloride-induced extrasystoles administered 15 mins prior to barium chloride-challenge; type: functional, Heart; method in brief: as §2
[8] = molecular target: T1, Adrenergic receptor alpha-1 (Rattus norvegicus, UniProt P15823+P23944+P43140); experiment: Displacement of [3H]prazosin from alpha1 adrenoceptor in rat cerebral cortex after 30 mins by microbeta scintillation counting; type: tissue-based
T1 sequence (P15823 whole entry): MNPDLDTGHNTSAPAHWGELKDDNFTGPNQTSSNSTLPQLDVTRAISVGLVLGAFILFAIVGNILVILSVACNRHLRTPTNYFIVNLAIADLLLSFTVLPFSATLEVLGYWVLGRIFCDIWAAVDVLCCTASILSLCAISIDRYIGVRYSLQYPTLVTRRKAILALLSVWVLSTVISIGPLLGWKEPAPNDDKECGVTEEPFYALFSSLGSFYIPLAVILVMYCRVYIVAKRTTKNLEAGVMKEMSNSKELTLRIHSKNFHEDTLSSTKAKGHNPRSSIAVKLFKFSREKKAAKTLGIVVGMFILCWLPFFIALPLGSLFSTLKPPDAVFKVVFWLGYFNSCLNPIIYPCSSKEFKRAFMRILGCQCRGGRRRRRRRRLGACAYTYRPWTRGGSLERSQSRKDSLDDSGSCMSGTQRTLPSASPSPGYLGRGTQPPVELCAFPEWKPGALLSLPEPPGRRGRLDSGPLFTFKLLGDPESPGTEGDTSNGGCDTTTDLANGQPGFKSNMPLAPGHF
T1 sequence (P23944 whole entry): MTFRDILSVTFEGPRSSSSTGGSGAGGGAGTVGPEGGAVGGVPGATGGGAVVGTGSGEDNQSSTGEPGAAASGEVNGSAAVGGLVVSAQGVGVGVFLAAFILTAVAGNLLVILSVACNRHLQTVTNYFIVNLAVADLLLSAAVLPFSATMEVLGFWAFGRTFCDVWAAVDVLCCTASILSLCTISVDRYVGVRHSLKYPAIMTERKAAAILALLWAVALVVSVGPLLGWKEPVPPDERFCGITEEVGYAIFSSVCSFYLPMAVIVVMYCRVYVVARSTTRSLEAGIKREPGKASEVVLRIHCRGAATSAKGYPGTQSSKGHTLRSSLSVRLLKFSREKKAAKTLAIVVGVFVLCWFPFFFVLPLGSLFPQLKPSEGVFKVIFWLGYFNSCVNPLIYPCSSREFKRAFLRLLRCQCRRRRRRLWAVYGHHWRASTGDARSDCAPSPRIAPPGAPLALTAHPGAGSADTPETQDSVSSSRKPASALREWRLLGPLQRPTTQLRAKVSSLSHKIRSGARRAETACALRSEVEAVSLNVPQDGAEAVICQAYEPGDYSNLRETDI
T1 sequence (P43140 whole entry): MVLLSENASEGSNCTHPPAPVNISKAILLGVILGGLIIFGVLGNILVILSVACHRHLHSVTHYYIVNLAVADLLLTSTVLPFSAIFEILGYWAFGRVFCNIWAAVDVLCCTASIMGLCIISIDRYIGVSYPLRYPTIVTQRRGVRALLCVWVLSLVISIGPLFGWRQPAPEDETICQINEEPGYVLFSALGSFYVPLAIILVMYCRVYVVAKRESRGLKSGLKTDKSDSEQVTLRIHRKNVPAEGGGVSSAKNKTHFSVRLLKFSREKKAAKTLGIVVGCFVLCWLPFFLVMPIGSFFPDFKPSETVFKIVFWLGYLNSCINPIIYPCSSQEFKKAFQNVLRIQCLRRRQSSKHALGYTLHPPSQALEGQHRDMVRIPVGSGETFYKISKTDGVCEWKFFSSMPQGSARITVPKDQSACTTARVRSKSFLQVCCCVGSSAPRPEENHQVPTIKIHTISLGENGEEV
Method in brief: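 Rat cerebral cortex homogenised in ice-cold 50 mM Tris-HCl (pH 7.6 at 25 °C), washed twice at 20000×g and resuspended at 10 mg wet weight/ml. Incubated with [3H]prazosin (19.5 Ci/mmol) and test compound for 30 min at 25 °C. Nonspecific binding defined with 10 µM phentolamine. GF/B filtration, scintillation counting, three-parameter logistic competition fit.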

Rattus norvegicus [9] = experiment: Antiarrhythmic activity in Wistar rat assessed as effect on heart beat at 5 mg/kg, iv after 15 mins; type: functional; method in brief: as §3
Rattus norvegicus [10] = experiment: Antiarrhythmic activity in Wistar rat assessed as effect on heart beat at 5 mg/kg, iv after 1 min; type: functional; method in brief: as §3
Rattus norvegicus [11] = experiment: Cardiotoxicity in Wistar rat assessed as effect on QRS interval at 5 mg/kg, iv after 1 min; type: toxicity, organism-based; design: dose 5 mg/kg, route intravenous; conditions: in vivo; method in brief: as §3
Rattus norvegicus [12] = experiment: Antiarrhythmic activity in Wistar rat assessed as protection against adrenaline-induced extrasystoles at 2.5 to 10 mg/kg, iv administered 15 mins prior to adrenaline-challenge; type: functional, organism-based; conditions: Heart
Method in brief: (§4)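 Szekeres model in male Wistar rats anaesthetised with thiopental (60 mg/kg ip). Test compound given iv in water (2.5–10 mg/kg) 15 min before adrenaline 20 µg/kg iv. Scored for extrasystoles, bigeminy and mortality; activity means no premature beats and inhibited arrhythmia versus controls.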

Rattus norvegicus [13] = experiment: Antiarrhythmic activity in iv dosed Wistar rat assessed as protection against adrenaline-induced arrhythmia administered 15 mins prior to adrenaline-challenge; type: functional; conditions: Heart; method in brief: as §4
Rattus norvegicus [14] = experiment: Antiarrhythmic activity in Wistar rat assessed as effect on heart beat at 5 mg/kg, iv after 5 mins; type: functional; method in brief: as §3
Rattus norvegicus [15] = experiment: Hypotensive activity in normotensive Wistar rat assessed as decrease in systolic blood pressure at 2.5 to 10 mg/kg, iv at 1 min; type: organism-based, Artery; design: dose 2.5-10 mg/kg, route intravenous; conditions: in vivo; method in brief: as §1
Rattus norvegicus [16] = experiment: Cardiotoxicity in Wistar rat assessed as effect on QRS interval at 5 mg/kg, iv after 5 mins; type: toxicity, organism-based; design: dose 5 mg/kg, route intravenous; conditions: in vivo; method in brief: as §3
Rattus norvegicus [17] = experiment: Hypotensive activity in normotensive Wistar rat assessed as decrease in diastolic blood pressure at 2.5 to 10 mg/kg, iv at 1 min; type: organism-based, Artery; design: dose 2.5-10 mg/kg, route intravenous; conditions: in vivo; method in brief: as §1
Rattus norvegicus [18] = experiment: Antiarrhythmic activity in dosed Wistar rat assessed as protection against barium chloride-induced fibrillation administered 15 mins prior to barium chloride-challenge; type: functional, Heart; method in brief: as §2
Rattus norvegicus [19] = experiment: Cardiotoxicity in Wistar rat assessed as effect on Q-T interval at 5 mg/kg, iv after 15 mins; type: toxicity, organism-based; design: dose 5 mg/kg, route intravenous; conditions: in vivo, 0.25 h; method in brief: as §3
Rattus norvegicus [20] = experiment: Antiarrhythmic activity in Wistar rat assessed as protection against adrenaline-induced bigeminy at 2.5 to 10 mg/kg, iv administered 15 mins prior to adrenaline-challenge; type: functional, organism-based; conditions: Heart; method in brief: as §4
Rattus norvegicus [21] = experiment: Cardiotoxicity in Wistar rat assessed as effect on P-Q interval at 5 mg/kg, iv after 5 mins; type: toxicity, organism-based; design: dose 5 mg/kg, route intravenous; conditions: in vivo; method in brief: as §3
Rattus norvegicus [22] = experiment: Cardiotoxicity in Wistar rat assessed as effect on QRS interval at 5 mg/kg, iv after 15 mins; type: toxicity, organism-based; design: dose 5 mg/kg, route intravenous; conditions: in vivo, 0.25 h; method in brief: as §3
Rattus norvegicus [23] = experiment: Hypotensive activity in normotensive Wistar rat assessed as decrease in diastolic blood pressure at 2.5 to 10 mg/kg, iv after 1 min measured up to 60 mins; type: organism-based, Artery; design: dose 2.5-10 mg/kg, route intravenous; conditions: in vivo; method in brief: as §1
Rattus norvegicus [24] = experiment: Antiarrhythmic activity in iv dosed Wistar rat assessed as protection against adrenaline-induced extrasystoles administered 15 mins prior to adrenaline-challenge; type: functional, organism-based; conditions: Heart; method in brief: as §4
Rattus norvegicus [25] = experiment: Antiarrhythmic activity in iv dosed Wistar rat assessed as protection against adrenaline-induced bigeminy administered 15 mins prior to adrenaline-challenge; type: functional, organism-based; conditions: Heart; method in brief: as §4

## CN1C(=O)N(CC(O)CN2CCN(c3ccccc3F)CC2)C(c2ccccc2)(c2ccccc2)C1=O.Cl (racemic)
Rattus norvegicus [1]
  Activity: Non-toxic
Rattus norvegicus [2]
  Activity: Active
Rattus norvegicus [3]
  Activity: 81 ms
Rattus norvegicus [4]
  Activity: 64 ms
Rattus norvegicus [5]
  Activity: 59 ms
Rattus norvegicus [6]
  Activity: 74 ms
Rattus norvegicus [7]
  Activity: >50%
[8]
  Ki: 564.6 nM
  pKi: 6.25
Rattus norvegicus [9]
  Activity: 258 min⁻¹
Rattus norvegicus [10]
  Activity: 272 min⁻¹
Rattus norvegicus [11]
  Activity: 20 ms
Rattus norvegicus [12]
  Activity: Active
Rattus norvegicus [13]
  ED50: 1.92 mg/kg
Rattus norvegicus [14]
  Activity: 251 min⁻¹
Rattus norvegicus [15]
  Activity: Toxic
Rattus norvegicus [16]
  Activity: 17 ms
Rattus norvegicus [17]
  Activity: Toxic
Rattus norvegicus [18]
  Activity: >50%
Rattus norvegicus [19]
  Activity: 68 ms
Rattus norvegicus [20]
  Activity: Active
Rattus norvegicus [21]
  Activity: 62 ms
Rattus norvegicus [22]
  Activity: 16 ms
Rattus norvegicus [23]
  Activity: Non-toxic

## c1ccc(CC2=NCCN2)cc1 [TOLAZOLINE]
Rattus norvegicus [13]
  ED50: 3.4 mg/kg
Rattus norvegicus [24]
  Activity: Active
Rattus norvegicus [25]
  Activity: Active
